Several values for one entry are separate records, joined by “and”; a condition that tells them apart may be missing. Equal entries are not always repeated.
Columns and labels:
Rattus norvegicus [1] = organism: Rattus norvegicus; test: Tested for peak serum concentration in rat 4; type: functional, organism-based
How it was run: (§1)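 Nonfasted female Sim:(SD)fBr rats (200-300 g), acclimated 72 h in metabolism cages, got a single oral dose (20 mg polymer or 16 mg SASP) as aqueous solution or suspension. Blood, urine and feces were collected to 96 h. Samples were β-glucuronidase-treated (37 °C, 18 h), acetylated, extracted and read fluorimetrically (ex 295, em 460 nm) against N-Ac-ASA standards.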

Rattus norvegicus [2] = organism: Rattus norvegicus; test: Tested for peak serum concentration in rat 5; type: functional, organism-based; how it was run: as §1
Rattus norvegicus [3] = organism: Rattus norvegicus; test: Tested for peak serum concentration in rat; type: functional, organism-based; how it was run: as §1
Rattus norvegicus [4] = organism: Rattus norvegicus; test: Tested for peak serum concentration in rat 6; type: functional, organism-based; how it was run: as §1
Cavia porcellus [5] = organism: Cavia porcellus; test: Tested for mean score after quantitative histological evaluation result in guinea pig; type: functional; set-up: scale not given here
How it was run: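 Carrageenan colitis in male Hartley guinea pigs: 3 days of twice-daily gavage, then 5 wt % degraded carrageenan drinking water for 24 days with dosing continued. All animals, including early deaths, were scored histologically, reviewed blind by two evaluators. Total points per group were averaged and compared with untreated controls by Student's t test.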

Cavia porcellus [6] = organism: Cavia porcellus; test: Tested for cecal ulceration in diarrhea at 60 umol concentration of compound; type: functional
How it was run: (§2)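 Male Hartley guinea pigs (242-265 g), groups of 20, were gavaged twice daily with agent solutions or suspensions for 3 days. Then 5 wt % sterile degraded carrageenan was given as the sole drinking fluid, with dosing continued. Diarrhea was checked twice daily, body weight every 3 days, and necropsy done after 24 days of carrageenan.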

Cavia porcellus [7] = organism: Cavia porcellus; test: Tested for cecal ulceration in necropsy at 60 umol concentration of compound; type: functional; how it was run: as §2
Cavia porcellus [8] = organism: Cavia porcellus; test: Tested for cecal ulceration with mortality at 60 umol concentration of compound; type: functional
How it was run: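 Male Hartley guinea pigs (242-265 g, groups of 20) gavaged twice daily with 60 µmol doses as solution or suspension for 3 days. They were then given 5 wt % sterile degraded carrageenan as sole drinking fluid while dosing continued. Diarrhoea was checked twice daily and weight every 3 days. The study ended after 24 days of carrageenan, with necropsy and blind histology scored against untreated controls (Student's t test).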

Cavia porcellus [9] = organism: Cavia porcellus; test: Tested for weight loss in guinea pig at 60 umol concentration of compound; type: functional; how it was run: as §2
Rattus norvegicus [10] = test: Tested for peak serum concentration in feces after mean oral administered dose in rat; type: functional; how it was run: as §1
Rattus norvegicus [11] = test: Tested for peak serum concentration in feces after oral administered dose in rat 1; type: functional; how it was run: as §1
Rattus norvegicus [12] = test: Tested for peak serum concentration in feces after oral administered dose in rat 2; type: functional; how it was run: as §1
Rattus norvegicus [13] = test: (§3) Tested for peak serum concentration in feces after oral administered dose in rat 3; type: functional; how it was run: as §1
Rattus norvegicus [14] = test: Tested for peak serum concentration in urine after mean oral administered dose in rat; type: functional; how it was run: as §1
Rattus norvegicus [15] = test: Tested for peak serum concentration in urine after oral administered dose in rat 1; type: functional; how it was run: as §1
Rattus norvegicus [16] = test: Tested for peak serum concentration in urine after oral administered dose in rat 2; type: functional; how it was run: as §1
Rattus norvegicus [17] = test: Tested for peak serum concentration in urine after oral administered dose in rat 3; type: functional; how it was run: as §1
Rattus norvegicus [18] = test: Tested for total administered dose in rat 1; type: functional; how it was run: as §1
Rattus norvegicus [19] = test: Tested for total administered dose in rat 2; type: functional; how it was run: as §1
Rattus norvegicus [20] = test: as §3; type: functional; how it was run: as §1; remark: listed apart in the source
Rattus norvegicus [21] = test: Tested for peak serum concentration in feces after oral administered dose in rat 4; type: functional; how it was run: as §1
Rattus norvegicus [22] = test: Tested for peak serum concentration in feces after oral administered dose in rat 5; type: functional
How it was run: (§4)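 Nonfasted female Sim:(SD)fBr rats (200-300 g), acclimated 72 h to metabolism cages, got one oral dose as aqueous solution or suspension. Blood, urine and feces were collected to 96 h. Samples were hydrolysed with β-glucuronidase (pH 6.9, 37 °C, 18 h), acetylated, extracted with 4-methyl-2-pentanone and back-extracted into pH 6.0 buffer. Total 5-ASA plus metabolites were read fluorimetrically (ex 295, em 460 nm) against N-Ac-ASA standards.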

Rattus norvegicus [23] = test: Tested for peak serum concentration in urine after oral administered dose in rat 4; type: functional; how it was run: as §1
Rattus norvegicus [24] = test: Tested for peak serum concentration in urine after oral administered dose in rat 5; type: functional; how it was run: as §1
Rattus norvegicus [25] = test: Tested for peak serum concentration in urine after oral administered dose in rat 6; type: functional; how it was run: as §1
Rattus norvegicus [26] = test: Tested for total administered dose in rat 4; type: functional; how it was run: as §4
Rattus norvegicus [27] = test: Tested for total administered dose in rat 5; type: functional; how it was run: as §1
Rattus norvegicus [28] = test: (§5) Tested for peak serum concentration in feces after oral administered dose in rat 6; type: functional; how it was run: as §4
Rattus norvegicus [29] = test: as §5; type: functional; how it was run: as §1; remark: listed apart in the source

Structure (SMILES) | Mean score (Cavia porcellus [5]) | Incidence (Cavia porcellus [6]) | Incidence (Cavia porcellus [7]) | Incidence (Cavia porcellus [8]) | Weight loss (Cavia porcellus [9]) | Percent of oral dose recovered in feces (Rattus norvegicus [10]) | Dose (Rattus norvegicus [14]) | other results
O=C(O)c1cc(/N=N/c2ccc(S(=O)(=O)Nc3ccccn3)cc2)ccc1O |  |  |  |  |  |  |  | Concentration (Rattus norvegicus [1]): 7.9 nM ml-1; Concentration (Rattus norvegicus [2]): 4 nM ml-1; Concentration (Rattus norvegicus [3]): 2.5 nM ml-1 and 5.6 nM ml-1; Concentration (Rattus norvegicus [4]): 4.8 nM ml-1
Nc1ccc(O)c(C(=O)O)c1 [MESALAMINE] | 2.4 | 83% | 83% | 28% | 12 g |  |  | 
O=C([O-])c1cc(/N=N/c2ccc(S(=O)(=O)Nc3ccccn3)cc2)ccc1O.[Na+] [POLYMER OF SULFASALAZINE] | 2.16 | 85% | 85% | 25% | 37 g | 12.3% and 20.2% | 8% | Dose (Rattus norvegicus [11]): 5.3%; Dose (Rattus norvegicus [12]): 9.4%; Dose (Rattus norvegicus [13]): 29.7%; Dose (Rattus norvegicus [15]): 6.7%; Dose (Rattus norvegicus [16]): 9.5%; Dose (Rattus norvegicus [17]): 7.7%; Dose (Rattus norvegicus [18]): 12%; Dose (Rattus norvegicus [19]): 18.9%; Dose (Rattus norvegicus [20]): 22%
Nc1ccc(S(=O)(=O)Nc2ccccn2)cc1 [SULFAPYRIDINE] | 3.11 | 80% | 90% | 15% | 17 g |  |  | 
O=C(O)c1cc(/N=N/c2ccc(S(=O)(=O)Nc3ccccn3)cc2)ccc1O [SULFASALAZINE] | 2.68 | 100% | 90% | 40% | 44 g | 11% and 14.7% | 3.7% | Dose (Rattus norvegicus [21]): 7.7%; Dose (Rattus norvegicus [22]): 14%; Dose (Rattus norvegicus [23]): 3%; Dose (Rattus norvegicus [24]): 3.2%; Dose (Rattus norvegicus [25]): 5%; Dose (Rattus norvegicus [26]): 10.7%; Dose (Rattus norvegicus [27]): 17.2%; Dose (Rattus norvegicus [28]): 11.4%; Dose (Rattus norvegicus [29]): 16.4%
